Measured values taken from ChEMBL document CHEMBL2401625, “Synthesis and evaluation of pharmacological properties of some new xanthone derivatives with piperazine moiety” (Bioorg Med Chem Lett, 2013).
Active and inactive are the calls of the source. The calls are words filed in the database; no cut-off is given here.

Tests used:
[1] = biological target: T1, Adrenergic receptor alpha-1 (Rattus norvegicus, UniProt P15823+P23944+P43140); assay: Displacement of [3H]prazosin from alpha1-adrenergic receptor in rat cerebral cortex after 30 mins by scintillation counting; type: tissue-based
T1 sequence (P15823 whole entry): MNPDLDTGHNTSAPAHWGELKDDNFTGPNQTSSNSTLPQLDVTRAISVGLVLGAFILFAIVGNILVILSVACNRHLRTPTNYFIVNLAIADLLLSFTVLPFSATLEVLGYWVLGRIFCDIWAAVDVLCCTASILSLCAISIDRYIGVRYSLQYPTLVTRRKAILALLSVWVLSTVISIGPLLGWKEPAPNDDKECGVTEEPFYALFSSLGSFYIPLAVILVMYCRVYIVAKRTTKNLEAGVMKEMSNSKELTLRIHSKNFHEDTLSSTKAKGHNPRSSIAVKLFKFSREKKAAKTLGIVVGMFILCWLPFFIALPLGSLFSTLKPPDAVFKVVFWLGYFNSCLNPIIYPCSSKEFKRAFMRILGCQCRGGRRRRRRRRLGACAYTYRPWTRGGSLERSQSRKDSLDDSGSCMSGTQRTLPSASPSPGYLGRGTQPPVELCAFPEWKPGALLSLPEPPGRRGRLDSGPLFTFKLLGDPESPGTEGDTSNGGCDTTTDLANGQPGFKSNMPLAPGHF
T1 sequence (P23944 whole entry): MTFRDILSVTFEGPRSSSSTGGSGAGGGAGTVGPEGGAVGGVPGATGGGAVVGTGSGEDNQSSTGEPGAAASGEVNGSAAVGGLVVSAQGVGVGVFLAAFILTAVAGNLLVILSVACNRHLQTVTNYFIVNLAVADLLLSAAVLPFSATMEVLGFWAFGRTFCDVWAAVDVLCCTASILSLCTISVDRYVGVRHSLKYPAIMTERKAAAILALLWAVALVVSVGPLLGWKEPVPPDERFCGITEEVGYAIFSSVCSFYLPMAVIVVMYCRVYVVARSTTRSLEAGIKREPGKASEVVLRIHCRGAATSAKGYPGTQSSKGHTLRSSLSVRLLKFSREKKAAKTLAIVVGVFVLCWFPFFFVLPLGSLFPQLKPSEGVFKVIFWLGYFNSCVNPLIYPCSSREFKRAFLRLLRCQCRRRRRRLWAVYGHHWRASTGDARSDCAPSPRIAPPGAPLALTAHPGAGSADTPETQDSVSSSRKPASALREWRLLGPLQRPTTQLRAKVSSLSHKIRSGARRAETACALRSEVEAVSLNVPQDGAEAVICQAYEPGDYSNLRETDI
T1 sequence (P43140 whole entry): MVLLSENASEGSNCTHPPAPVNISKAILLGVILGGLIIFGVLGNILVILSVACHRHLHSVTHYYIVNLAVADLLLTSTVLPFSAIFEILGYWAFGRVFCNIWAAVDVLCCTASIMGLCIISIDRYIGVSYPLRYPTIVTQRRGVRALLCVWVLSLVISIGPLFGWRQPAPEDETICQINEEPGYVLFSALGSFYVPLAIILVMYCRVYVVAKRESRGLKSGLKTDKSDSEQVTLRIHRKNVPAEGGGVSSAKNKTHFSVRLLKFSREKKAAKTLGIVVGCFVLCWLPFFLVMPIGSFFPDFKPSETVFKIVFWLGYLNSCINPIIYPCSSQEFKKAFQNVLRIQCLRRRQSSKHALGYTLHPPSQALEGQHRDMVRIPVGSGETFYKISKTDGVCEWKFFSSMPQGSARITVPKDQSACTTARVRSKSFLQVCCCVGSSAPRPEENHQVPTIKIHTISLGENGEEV
How it was run: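 Radioligand binding on rat brain tissue membranes, run in 96-well format. [3H]prazosin was used for α1 (n = 2) and [3H]CGP-12177 for β1 (n = 2). Ki was calculated by the Cheng–Prusoff equation.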

[2] = biological target: 5-hydroxytryptamine receptor 7 (Homo sapiens, UniProt P34969); assay: Displacement of [3H]5-CT from human 5HT7b receptor expressed in HEK293 cells after 1 hr; type: cell-based
Chain of 5-hydroxytryptamine receptor 7 (P34969 whole entry): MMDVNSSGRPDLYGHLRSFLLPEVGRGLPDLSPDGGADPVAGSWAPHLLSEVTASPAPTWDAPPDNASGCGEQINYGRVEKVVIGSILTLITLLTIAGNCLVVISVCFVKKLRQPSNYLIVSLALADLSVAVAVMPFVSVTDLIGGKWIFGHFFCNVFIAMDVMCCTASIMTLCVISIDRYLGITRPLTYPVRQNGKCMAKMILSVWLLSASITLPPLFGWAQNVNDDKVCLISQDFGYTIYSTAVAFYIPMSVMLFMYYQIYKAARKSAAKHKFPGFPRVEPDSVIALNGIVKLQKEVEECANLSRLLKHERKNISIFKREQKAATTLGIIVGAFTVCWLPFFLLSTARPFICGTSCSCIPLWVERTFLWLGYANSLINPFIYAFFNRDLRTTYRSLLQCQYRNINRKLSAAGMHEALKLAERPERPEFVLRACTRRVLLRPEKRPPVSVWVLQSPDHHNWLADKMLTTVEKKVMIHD

[3] = biological target: 5-hydroxytryptamine receptor 6 (Homo sapiens, UniProt P50406); assay: Displacement of [3H]LSD from human 5HT6 receptor expressed in HEK293 cells after 1 hr; type: cell-based
Chain of 5-hydroxytryptamine receptor 6 (P50406 whole entry): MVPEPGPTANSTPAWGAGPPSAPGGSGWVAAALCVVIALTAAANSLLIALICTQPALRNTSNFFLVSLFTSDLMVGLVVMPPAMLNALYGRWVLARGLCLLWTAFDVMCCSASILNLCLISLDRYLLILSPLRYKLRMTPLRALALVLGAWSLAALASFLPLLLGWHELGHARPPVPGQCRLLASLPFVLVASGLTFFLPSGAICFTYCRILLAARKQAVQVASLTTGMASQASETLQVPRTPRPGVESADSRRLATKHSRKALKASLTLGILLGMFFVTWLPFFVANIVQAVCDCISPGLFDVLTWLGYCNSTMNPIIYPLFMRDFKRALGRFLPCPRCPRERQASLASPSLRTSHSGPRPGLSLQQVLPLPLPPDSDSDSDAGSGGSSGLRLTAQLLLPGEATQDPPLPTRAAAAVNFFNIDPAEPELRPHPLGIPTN

[4] = biological target: T2, 5-hydroxytryptamine receptor 1A (Homo sapiens, UniProt P08908); assay: Displacement of [3H]8-OH-DPAT from human 5HT1A receptor expressed in HEK293 cells after 1 hr; type: cell-based
T2 sequence (P08908 whole entry): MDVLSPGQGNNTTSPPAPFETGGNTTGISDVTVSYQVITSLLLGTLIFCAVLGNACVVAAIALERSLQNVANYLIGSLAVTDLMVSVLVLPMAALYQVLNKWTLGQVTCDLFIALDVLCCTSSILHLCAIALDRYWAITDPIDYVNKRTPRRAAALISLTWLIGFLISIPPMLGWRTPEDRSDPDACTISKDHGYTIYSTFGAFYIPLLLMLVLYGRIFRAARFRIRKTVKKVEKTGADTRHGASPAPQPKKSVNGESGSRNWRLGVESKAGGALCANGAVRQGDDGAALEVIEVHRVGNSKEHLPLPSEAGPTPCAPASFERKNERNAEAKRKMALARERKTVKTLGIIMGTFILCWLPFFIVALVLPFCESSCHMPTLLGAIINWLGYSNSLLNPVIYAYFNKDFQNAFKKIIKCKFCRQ

[5] = species: Rattus norvegicus; assay: Displacement of [3H]CGP-12177 from beta1-adrenergic receptor in rat cerebral cortex at 50 uM after 60 mins by scintillation counting; type: tissue-based
[6] = test system: Mus musculus; assay: Neurotoxicity in CF1 mouse assessed as minimal motor impairment at 30 mg/kg, ip after 4 hrs by rotorod test; type: toxicity, organism-based; parameters: dose 30 mg/kg, route intraperitoneal; conditions: in vivo
How it was run: (§1)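 Rotarod neurotoxicity screen in mice dosed i.p. at 30, 100 or 300 mg/kg, read 0.5 or 4 h after dosing. The animal must stay on a rod rotating at 6 rpm without falling, measured 3 times within 1 min. A fall counts as minimal motor impairment. Result is recorded as impaired animals over animals used.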

[7] = test system: Mus musculus; assay: Neurotoxicity in CF1 mouse assessed as minimal motor impairment at 100 mg/kg, ip after 4 hrs by rotorod test; type: toxicity, organism-based; parameters: dose 100 mg/kg, route intraperitoneal; conditions: in vivo; how it was run: as §1
[8] = test system: Mus musculus; assay: Neurotoxicity in CF1 mouse assessed as minimal motor impairment at 300 mg/kg, ip after 0.5 hrs by rotorod test; type: toxicity, organism-based; parameters: dose 300 mg/kg, route intraperitoneal; conditions: in vivo; how it was run: as §1
[9] = test system: Mus musculus; assay: Neurotoxicity in CF1 mouse assessed as minimal motor impairment at 30 mg/kg, ip after 0.5 hrs by rotorod test; type: toxicity, organism-based; parameters: dose 30 mg/kg, route intraperitoneal; conditions: in vivo; how it was run: as §1
[10] = test system: Rattus norvegicus; assay: Neurotoxicity in Sprague-Dawley rat assessed as minimal motor impairment at 30 mg/kg, po after 1 hr by rotorod test; conditions: in vivo
[11] = test system: Rattus norvegicus; assay: Neurotoxicity in Sprague-Dawley rat assessed as minimal motor impairment at 30 mg/kg, po after 4 hrs by rotorod test; conditions: in vivo
[12] = test system: Rattus norvegicus; assay: Neurotoxicity in Sprague-Dawley rat assessed as minimal motor impairment at 30 mg/kg, po after 2 hrs by rotorod test; conditions: in vivo
[13] = test system: Rattus norvegicus; assay: Neurotoxicity in Sprague-Dawley rat assessed as minimal motor impairment at 30 mg/kg, po after 0.5 hrs by rotorod test; conditions: in vivo
[14] = test system: Rattus norvegicus; assay: Neurotoxicity in Sprague-Dawley rat assessed as minimal motor impairment at 30 mg/kg, po after 0.25 hrs by rotorod test; conditions: in vivo
[15] = test system: Mus musculus; assay: Anticonvulsant activity in CF1 mouse assessed as protection against maximal electroshock-induced seizures at 300 mg/kg, ip after 0.5 hrs; type: functional, organism-based; parameters: dose 300 mg/kg
How it was run: (§2)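 Mice given compound i.p. at 30, 100 or 300 mg/kg and tested 0.5 or 4 h after dosing. Seizures were induced by maximal electroshock (MES) or subcutaneous metrazole (ScMet). Prevention of seizures counts as protection. Result is recorded as number of animals protected over number tested.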

[16] = test system: Mus musculus; assay: Anticonvulsant activity in CF1 mouse assessed as protection against maximal electroshock-induced seizures at 100 mg/kg, ip after 0.5 hrs; type: functional, organism-based; parameters: dose 100 mg/kg; how it was run: as §2
[17] = test system: Mus musculus; assay: Anticonvulsant activity in CF1 mouse assessed as protection against maximal electroshock-induced seizures at 30 mg/kg, ip after 0.5 hrs; type: functional, organism-based; parameters: dose 30 mg/kg; how it was run: as §2
[18] = test system: Mus musculus; assay: Anticonvulsant activity in CF1 mouse assessed as protection against subcutaneous metrazole-induced seizures at 300 mg/kg, ip after 4 hrs; type: functional, organism-based; parameters: dose 300 mg/kg; how it was run: as §2
[19] = test system: Mus musculus; assay: Anticonvulsant activity in CF1 mouse assessed as protection against subcutaneous metrazole-induced seizures at 100 mg/kg, ip after 4 hrs; type: functional, organism-based; parameters: dose 100 mg/kg; how it was run: as §2
[20] = test system: Mus musculus; assay: Anticonvulsant activity in CF1 mouse assessed as protection against subcutaneous metrazole-induced seizures at 30 mg/kg, ip after 4 hrs; type: functional, organism-based; parameters: dose 30 mg/kg; how it was run: as §2
[21] = test system: Mus musculus; assay: Anticonvulsant activity in CF1 mouse assessed as protection against subcutaneous metrazole-induced seizures at 300 mg/kg, ip after 0.5 hrs; type: functional, organism-based; parameters: dose 300 mg/kg; how it was run: as §2
[22] = test system: Mus musculus; assay: Anticonvulsant activity in CF1 mouse assessed as protection against subcutaneous metrazole-induced seizures at 100 mg/kg, ip after 0.5 hrs; type: functional, organism-based; parameters: dose 100 mg/kg; how it was run: as §2
[23] = test system: Mus musculus; assay: Anticonvulsant activity in CF1 mouse assessed as protection against subcutaneous metrazole-induced seizures at 30 mg/kg, ip after 0.5 hrs; type: functional, organism-based; parameters: dose 30 mg/kg; how it was run: as §2
[24] = test system: Mus musculus; assay: Anticonvulsant activity in CF1 mouse assessed as protection against maximal electroshock-induced seizures at 300 mg/kg, ip after 4 hrs; type: functional, organism-based; parameters: dose 300 mg/kg; how it was run: as §2
[25] = test system: Mus musculus; assay: Anticonvulsant activity in CF1 mouse assessed as protection against maximal electroshock-induced seizures at 100 mg/kg, ip after 4 hrs; type: functional, organism-based; parameters: dose 100 mg/kg; how it was run: as §2
[26] = test system: Mus musculus; assay: Anticonvulsant activity in CF1 mouse assessed as protection against maximal electroshock-induced seizures at 30 mg/kg, ip after 4 hrs; type: functional, organism-based; parameters: dose 30 mg/kg; how it was run: as §2
[27] = test system: Mus musculus; assay: Neurotoxicity in CF1 mouse assessed as minimal motor impairment at 300 mg/kg, ip after 4 hrs by rotorod test; type: toxicity, organism-based; parameters: dose 300 mg/kg, route intraperitoneal; conditions: in vivo; how it was run: as §1
[28] = test system: Mus musculus; assay: Neurotoxicity in CF1 mouse assessed as minimal motor impairment at 100 mg/kg, ip after 0.5 hrs by rotorod test; type: toxicity, organism-based; parameters: dose 100 mg/kg, route intraperitoneal; conditions: in vivo; how it was run: as §1
[29] = test system: Rattus norvegicus; assay: Anticonvulsant activity in Sprague-Dawley rat assessed as protection against maximal electroshock-induced seizures at 30 mg/kg, po after 0.25 hrs; type: functional, organism-based; parameters: dose 30 mg/kg
How it was run: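 Rats dosed orally at 30 mg/kg and tested in MES at several time points after dosing. Protection means seizures were prevented. Result is recorded as number of animals protected over number tested.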

Compound	Ki [1]	Ki [2]	Ki [3]	Ki [4]	inhibition [5]	Activity [6]	Activity [7]	Activity [9]	Activity [15]	Activity [16]	Activity [17]	Activity [18]	Activity [19]	Activity [20]	Activity [21]	Activity [22]	Activity [23]	Activity [24]	Activity [26]	other results
COc1ccc2c(=O)c3cc(CN4CCN(Cc5ccccc5)CC4)ccc3oc2c1.Cl.Cl	0.31 µM	13.5 µM	8.84 µM	1.67 µM																
COc1ccc2c(=O)c3cc(CN4CCN(C)CC4)ccc3oc2c1.Cl.Cl	0.49 µM	17 µM	19.1 µM	15.8 µM																
CN1CCN(Cc2cccc3c(=O)c4ccc(Cl)cc4oc23)CC1.Cl.Cl.Cl	0.65 µM	10.5 µM	19.5 µM	13.3 µM	inactive															
COc1ccc2c(=O)c3cc(CN4CCN(C)CC4)ccc3oc2c1						Non-toxic	Non-toxic	Non-toxic												Activity [8]: Toxic; Activity [10]: Non-toxic; Activity [11]: Non-toxic; Activity [12]: Non-toxic; Activity [13]: Non-toxic; Activity [14]: Non-toxic
COc1ccc2c(=O)c3cc(CN4CCN(c5ccccc5OC)CC4)ccc3oc2c1 [listing 1 of 2 here]									inactive	inactive	inactive	inactive	inactive	inactive	inactive	inactive	inactive	inactive	inactive	Activity [25]: inactive
COc1ccc2c(=O)c3cccc(CN4CCN(c5ccccc5OC)CC4)c3oc2c1.Cl	0.17 µM	0.195 µM	9.36 µM	0.024 µM	inactive	Non-toxic	Non-toxic	Non-toxic	inactive	inactive	inactive	inactive	inactive	inactive	inactive	inactive	inactive	inactive	inactive	Activity [27]: Non-toxic; Activity [28]: Non-toxic; Activity [25]: inactive
COc1ccc2c(=O)c3cc(CN4CCN(c5ccccc5OC)CC4)ccc3oc2c1 [listing 2 of 2 here]						Non-toxic	Non-toxic	Non-toxic												Activity [27]: Non-toxic; Activity [8]: Non-toxic
COc1ccc2c(=O)c3cc(CN4CCN(Cc5ccccc5)CC4)ccc3oc2c1					inactive				inactive	inactive	inactive	inactive	inactive	inactive	inactive	inactive	inactive	Active	inactive	Activity [29]: inactive
